From ChEMBL document CHEMBL1159061, “Synthesis and biological properties of iron chelators based on a bis-2-(2-hydroxy-phenyl)-thiazole-4-carboxamide or -thiocarboxamide (BHPTC) scaffold” (Bioorg Med Chem, 2010)
The source made the active and inactive calls. No cut-off for these calls is given here.

Assays:
[1] = Induction of iron chelating activity by calcein fluorescence assay; assay type: physicochemical
Method in brief: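 Cell-free calcein assay in 20 mM HEPES, 150 mM NaCl, pH 7.3, at 20 °C with orbital stirring. Calcein was quenched with iron(III) for 6 h to maximal quenching. Fluorescence recovery (ex 485/em 520 nm) was followed for 1 h at various chelator concentrations, and the initial dequenching rate was derived from the kinetics. Three independent experiments.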

[2] = Antiproliferative activity against human HepaRG cells after 72 hrs by MTT assay; assay type: functional, cell-based
Method in brief: (§1)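 Proliferating HepaRG cells at day 4 (seeded at 2.5×10⁴/cm² in William's E, 10% FCS, insulin, glutamine, hydrocortisone) were exposed for 72 h to a concentration series, with or without added iron(III) as each line states. Viability was read by MTT (0.5 mg/L as printed) for 3 h in serum-free medium, DMSO-solubilized formazan at 535 nm, expressed as % of control SDH activity.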

[3] = Antiproliferative activity against human HepaRG cells after 72 hrs by MTT assay in presence of iron(3); assay type: functional, cell-based; method in brief: as §1
[4] = test system: KB; assay: Antiproliferative activity against human KB cells at 10 uM after 72 hrs by MTS assay; assay type: functional
Method in brief: (§2)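 Cells grown under 5% CO2: KB and HepG2 in DMEM with 10% FCS, penicillin, streptomycin and fungizone; HCT116, HT29, HCT15, MCF7, MCF7R, SK-OV3, PC-3, A549, HL60, K562 and SF268 in RPMI. Cells were plated in 96-well plates and dosed 24 h later from DMSO stocks (controls 1% DMSO final). After 72 h, MTS was added for 3 h at 37 °C and absorbance read at 490 nm. Inhibition = (1 − OD treated/OD control)×100, in triplicate.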

[5] = test system: KB; assay: Antiproliferative activity against human KB cells at 1 uM after 72 hrs by MTS assay; assay type: functional; method in brief: as §2
[6] = test system: HCT-116; assay: Antiproliferative activity against human HCT116 cells at 10 uM after 72 hrs by MTS assay; assay type: functional; settings: HCT-116, 72 h; method in brief: as §2
[7] = test system: HCT-116; assay: Antiproliferative activity against human HCT116 cells at 1 uM after 72 hrs by MTS assay; assay type: functional; settings: HCT-116, 72 h; method in brief: as §2
[8] = test system: HT-29; assay: Antiproliferative activity against human HT-29 cells at 10 uM after 72 hrs by MTS assay; assay type: functional; settings: HT-29, 72 h; method in brief: as §2
[9] = test system: HT-29; assay: Antiproliferative activity against human HT-29 cells at 1 uM after 72 hrs by MTS assay; assay type: functional; settings: HT-29, 72 h; method in brief: as §2
[10] = test system: HCT-15; assay: Antiproliferative activity against human HCT15 cells at 10 uM after 72 hrs by MTS assay; assay type: functional; settings: HCT-15, 72 h; method in brief: as §2
[11] = test system: HCT-15; assay: Antiproliferative activity against human HCT15 cells at 1 uM after 72 hrs by MTS assay; assay type: functional; settings: HCT-15, 72 h; method in brief: as §2
[12] = test system: MCF7; assay: Antiproliferative activity against human MCF7 cells at 10 uM after 72 hrs by MTS assay; assay type: functional; settings: MCF7, 72 h; method in brief: as §2
[13] = test system: MCF7; assay: Antiproliferative activity against human MCF7 cells at 1 uM after 72 hrs by MTS assay; assay type: functional; settings: MCF7, 72 h; method in brief: as §2
[14] = test system: MCF7; assay: Antiproliferative activity against doxorubicin-resistant human MCF7 cells at 10 uM after 72 hrs by MTS assay; assay type: functional; settings: MCF7, 72 h; method in brief: as §2
[15] = test system: MCF7; assay: Antiproliferative activity against doxorubicin-resistant human MCF7 cells at 1 uM after 72 hrs by MTS assay; assay type: functional; settings: MCF7, 72 h; method in brief: as §2
[16] = test system: A549; assay: Antiproliferative activity against human A549 cells at 10 uM after 72 hrs by MTS assay; assay type: functional; settings: A549, 72 h; method in brief: as §2
[17] = test system: A549; assay: Antiproliferative activity against human A549 cells at 1 uM after 72 hrs by MTS assay; assay type: functional; settings: A549, 72 h; method in brief: as §2
[18] = test system: PC-3; assay: Antiproliferative activity against human PC3 cells at 10 uM after 72 hrs by MTS assay; assay type: functional; settings: PC-3, 72 h; method in brief: as §2
[19] = test system: PC-3; assay: Antiproliferative activity against human PC3 cells at 1 uM after 72 hrs by MTS assay; assay type: functional; settings: PC-3, 72 h; method in brief: as §2
[20] = test system: SF-268; assay: Antiproliferative activity against human SF268 cells at 10 uM after 72 hrs by MTS assay; assay type: functional; settings: SF-268, 72 h; method in brief: as §2
[21] = test system: SF-268; assay: Antiproliferative activity against human SF268 cells at 1 uM after 72 hrs by MTS assay; assay type: functional; settings: SF-268, 72 h; method in brief: as §2
[22] = test system: SK-OV-3; assay: Antiproliferative activity against human SKOV3 cells at 10 uM after 72 hrs by MTS assay; assay type: functional; settings: SK-OV-3, 72 h; method in brief: as §2
[23] = test system: SK-OV-3; assay: Antiproliferative activity against human SKOV3 cells at 1 uM after 72 hrs by MTS assay; assay type: functional; settings: SK-OV-3, 72 h; method in brief: as §2
[24] = test system: HL-60; assay: Antiproliferative activity against human HL60 cells at 10 uM after 72 hrs by MTS assay; assay type: functional; settings: HL-60, 72 h; method in brief: as §2
[25] = test system: HL-60; assay: Antiproliferative activity against human HL60 cells at 1 uM after 72 hrs by MTS assay; assay type: functional; settings: HL-60, 72 h; method in brief: as §2
[26] = test system: K562; assay: Antiproliferative activity against human K562 cells at 10 uM after 72 hrs by MTS assay; assay type: functional; settings: K562, 72 h; method in brief: as §2
[27] = test system: K562; assay: Antiproliferative activity against human K562 cells at 1 uM after 72 hrs by MTS assay; assay type: functional; settings: K562, 72 h; method in brief: as §2
[28] = test system: HepG2; assay: Antiproliferative activity against human HepG2 cells at 10 uM after 72 hrs by MTS assay; assay type: functional; settings: HepG2, 72 h; method in brief: as §2
[29] = test system: HepG2; assay: Antiproliferative activity against human HepG2 cells at 1 uM after 72 hrs by MTS assay; assay type: functional; settings: HepG2, 72 h; method in brief: as §2
[30] = test system: Hepatocyte; assay: Cytoprotective activity in human hepatocytes assessed as inhibition of FeNTA-induced increase in extracellular LDH activity relative to control; assay type: functional; design: scale not given: the % may be the effect or the level left
[31] = test system: HepaRG; assay: Cytotoxicity against human HepaRG cells assessed as increase in extracellular LDH release at >100 uM after 72 hrs in presence of iron(3); assay type: functional, cell-based

Row | Structure (SMILES) | IC50 [2] | inhibition at 10 µM [4] | inhibition at 1 µM [5] | inhibition at 10 µM [6] | inhibition at 1 µM [7] | inhibition at 10 µM [8] | inhibition at 1 µM [9] | inhibition at 10 µM [10] | inhibition at 1 µM [11] | inhibition at 10 µM [12] | inhibition at 1 µM [13] | inhibition at 10 µM [14] | inhibition at 1 µM [15] | inhibition at 10 µM [16] | inhibition at 1 µM [17] | inhibition at 10 µM [18] | inhibition at 1 µM [19] | inhibition at 10 µM [20] | inhibition at 1 µM [21] | inhibition at 10 µM [22] | further results
1 | CC(=O)N(O)CCCCCNC(=O)CCC(=O)N(O)CCCCCNC(=O)CCC(=O)N(O)CCCCCN [DEFEROXAMINE] | 50 µM | 16% | 0% | 20% | 0% | 42% | 0% | 46% | 0% | 0% | 0% | 9% | 0% | 50% | 2% | 44% | 1% | 33% | 0% | 52% | IC50 [1]: 4.4 µM; IC50 [3]: 70 µM; inhibition at 1 µM [23]: 5%; inhibition at 10 µM [24]: 0%; inhibition at 1 µM [25]: 0%; inhibition at 10 µM [26]: 0%; inhibition at 1 µM [27]: 0%; inhibition at 10 µM [28]: 0%; inhibition at 1 µM [29]: 0%; Activity [30]: 162%
2 | COC(=O)c1ccc(O)c(-c2nc(C(=O)NCCOCCOCCNC(=O)c3csc(-c4cc(C(=O)OC)ccc4O)n3)cs2)c1 | 64 µM | 28% | 0% | 13% | 0% | 4% | 0% | 14% | 11% | 4% | 0% | 19% | 0% | 11% | 0% | 37% | 8% | 19% | 0% | 22% | IC50 [1]: 1 µM; IC50 [3]: 78 µM; Activity [31]: Active; inhibition at 1 µM [23]: 10%; inhibition at 10 µM [24]: 0%; inhibition at 1 µM [25]: 0%; inhibition at 10 µM [26]: 10%; inhibition at 1 µM [27]: 2%; inhibition at 10 µM [28]: 26%; inhibition at 1 µM [29]: 0%; Activity [30]: 148%
3 | O=C(O)c1ccc(O)c(-c2nc(C(=S)NCCOCCOCCNC(=S)c3csc(-c4cc(C(=O)O)ccc4O)n3)cs2)c1 | 114 µM | 0% | 0% | 0% | 0% | 0% | 0% | 8% | 0% | 0% | 0% | 1% | 0% | 7% | 0% | 0% | 0% | 5% | 0% | 2% | IC50 [1]: 0.07 µM; Activity [31]: Active; inhibition at 1 µM [23]: 3%; inhibition at 10 µM [24]: 0%; inhibition at 1 µM [25]: 0%; inhibition at 10 µM [26]: 2%; inhibition at 1 µM [27]: 0%; inhibition at 10 µM [28]: 0%; inhibition at 1 µM [29]: 0%
4 | COC(=O)c1ccc(O)c(-c2nc(C(=S)NCCOCCOCCNC(=S)c3csc(-c4cc(C(=O)OC)ccc4O)n3)cs2)c1 | 42 µM | 58% | 5% | 69% | 6% | 3% | 0% | 42% | 1% | 10% | 0% | 64% | 0% | 98% | 8% | 54% | 10% | 62% | 0% | 45% | IC50 [1]: 0.5 µM; IC50 [3]: 50 µM; inhibition at 1 µM [23]: 10%; inhibition at 10 µM [24]: 52%; inhibition at 1 µM [25]: 0%; inhibition at 10 µM [26]: 53%; inhibition at 1 µM [27]: 1%; inhibition at 10 µM [28]: 43%; inhibition at 1 µM [29]: 0%
5 | O=C(O)c1ccc(O)c(-c2nc(C(=O)NCCOCCOCCNC(=O)c3csc(-c4cc(C(=O)O)ccc4O)n3)cs2)c1 | 120 µM | 2% | 0% | 0% | 0% | 1% | 0% | 0% | 0% | 0% | 0% | 2% | 0% | 0% | 1% | 8% | 0% | 0% | 0% | 7% | Activity [31]: Active; inhibition at 1 µM [23]: 4%; inhibition at 10 µM [24]: 0%; inhibition at 1 µM [25]: 0%; inhibition at 10 µM [26]: 9%; inhibition at 1 µM [27]: 0%; inhibition at 10 µM [28]: 0%; inhibition at 1 µM [29]: 0%; Activity [30]: 179%
